Test results from ChEMBL document CHEMBL1240299, “C3-symmetric peptide scaffolds are functional mimetics of trimeric CD40L” (Nat Chem Biol, 2005).
Activity calls are given as the source filed them. No cut-off for these calls is given here.

Target: Tumor necrosis factor receptor superfamily member 5 (Homo sapiens, UniProt P25942)
Assay: Binding affinity to human CD40 by surface plasmon resonance method
Method in brief: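 Biacore CM5 chip coated by amine coupling with anti-mouse Ig (~10,000 RU), which captured hCD40:mIg. Ligands were dissolved in water at 1 mM and diluted, then injected at several concentrations at 25 °C in HBS-EP (pH 7.4), 30 µl min⁻¹, 5 min association and 5 min dissociation. Regeneration was 50 mM HCl. Control-channel-subtracted sensorgrams were fitted to binding models.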

Chain of Tumor necrosis factor receptor superfamily member 5 (P25942 whole entry): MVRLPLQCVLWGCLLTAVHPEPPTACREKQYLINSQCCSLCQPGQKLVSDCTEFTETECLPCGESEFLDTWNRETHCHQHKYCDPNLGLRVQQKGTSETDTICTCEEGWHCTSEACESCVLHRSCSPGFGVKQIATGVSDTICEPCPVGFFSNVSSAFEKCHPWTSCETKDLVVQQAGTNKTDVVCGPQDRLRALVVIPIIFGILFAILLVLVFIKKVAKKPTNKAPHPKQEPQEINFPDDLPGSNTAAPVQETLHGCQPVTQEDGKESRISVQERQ

SMILES: NCCCC[C@H](N)C(=O)NCC(=O)N[C@@H](Cc1ccc(O)cc1)C(=O)N[C@@H](Cc1ccc(O)cc1)C(=O)NCCCCCC(=O)N[C@@H](CCCCNC(=O)CCCC[C@H]1SC[C@H]2NC(=O)N[C@H]21)C(=O)NCCCCCC(=O)NCCCC[C@@H]1CNC(=O)C[C@H](CCCCNC(=O)CCCCCNC(=O)[C@H](CCCCNC(=O)CCCC[C@H]2SC[C@H]3NC(=O)N[C@H]32)NC(=O)CCCCCNC(=O)[C@H](Cc2ccc(O)cc2)NC(=O)[C@H](Cc2ccc(O)cc2)NC(=O)CNC(=O)[C@@H](N)CCCCN)NC[C@H](CCCCNC(=O)CCCCCNC(=O)[C@H](CCCCNC(=O)CCCC[C@H]2SC[C@H]3NC(=O)N[C@H]32)NC(=O)CCCCCNC(=O)[C@H](Cc2ccc(O)cc2)NC(=O)[C@H](Cc2ccc(O)cc2)NC(=O)CNC(=O)[C@@H](N)CCCCN)NC(=O)C1
- Activity: Active
